Results: ChEMBL document CHEMBL1139795, “Capped diaminopropionamide-glycine dipeptides are inhibitors of CC chemokine receptor 2 (CCR2)” (Bioorg Med Chem Lett, 2007)

What was measured:
[1] = biological target: T1, C-C chemokine receptor type 2 (Homo sapiens, UniProt P41597); experiment: Displacement of [125]MCP1 from CCR2 in human PBMCs
Summary of the method: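 Competition binding with 0.3 nM [125I]MCP-1 on human peripheral blood mononuclear cells at 23 °C. IC50 given as mean ± SD (n = 2) or mean ± SEM (n > 2). Single determinations are listed with n = 1.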
Target sequence in this assay (P41597 whole entry): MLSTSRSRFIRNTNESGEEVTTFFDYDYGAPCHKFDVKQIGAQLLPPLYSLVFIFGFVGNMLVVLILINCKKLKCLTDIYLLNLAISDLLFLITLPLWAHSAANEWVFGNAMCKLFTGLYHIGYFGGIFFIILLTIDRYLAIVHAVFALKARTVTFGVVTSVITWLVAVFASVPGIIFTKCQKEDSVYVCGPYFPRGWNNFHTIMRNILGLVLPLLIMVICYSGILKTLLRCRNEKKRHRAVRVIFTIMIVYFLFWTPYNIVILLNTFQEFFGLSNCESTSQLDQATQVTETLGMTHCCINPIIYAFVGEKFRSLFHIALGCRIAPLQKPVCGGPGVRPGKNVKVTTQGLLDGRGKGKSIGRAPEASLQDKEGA

[2] = biological target: T1, C-C chemokine receptor type 2; experiment: Antagonist activity at CCR2 in THP1 cells assessed as inhibition of MCP1-induced Ca2+ flux; assay type: functional, cell-based, THP-1
Target sequence in this assay (P41597 whole entry): as above

[3] = biological target: T2, C-C chemokine receptor type 3 (Homo sapiens, UniProt P51677); experiment: Displacement of [125I]eotaxin from human CCR3 expressed in CHO cells; assay type: cell-based
T2 sequence (P51677 whole entry): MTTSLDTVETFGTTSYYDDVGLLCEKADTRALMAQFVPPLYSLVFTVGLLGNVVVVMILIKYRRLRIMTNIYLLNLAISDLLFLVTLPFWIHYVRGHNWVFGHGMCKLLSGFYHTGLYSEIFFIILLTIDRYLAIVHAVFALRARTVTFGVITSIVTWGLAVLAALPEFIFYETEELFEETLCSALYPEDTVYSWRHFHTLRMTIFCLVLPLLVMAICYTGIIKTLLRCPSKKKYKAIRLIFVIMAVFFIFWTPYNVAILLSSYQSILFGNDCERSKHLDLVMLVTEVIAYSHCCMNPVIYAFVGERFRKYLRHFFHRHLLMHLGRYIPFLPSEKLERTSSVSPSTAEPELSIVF
Summary of the method: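 Binding of 0.15 nM [125I]eotaxin to CHO cells expressing human CCR3. Data are a single determination, mean ± SD (n = 2), or mean ± SEM (n indicated). ">" means less than 50% response at the stated concentration.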

[4] = biological target: T3, C-C chemokine receptor type 1 (Homo sapiens) (UniProt P32246); experiment: Inhibition of CCR1 at 10 uM
T3 sequence (whole entry): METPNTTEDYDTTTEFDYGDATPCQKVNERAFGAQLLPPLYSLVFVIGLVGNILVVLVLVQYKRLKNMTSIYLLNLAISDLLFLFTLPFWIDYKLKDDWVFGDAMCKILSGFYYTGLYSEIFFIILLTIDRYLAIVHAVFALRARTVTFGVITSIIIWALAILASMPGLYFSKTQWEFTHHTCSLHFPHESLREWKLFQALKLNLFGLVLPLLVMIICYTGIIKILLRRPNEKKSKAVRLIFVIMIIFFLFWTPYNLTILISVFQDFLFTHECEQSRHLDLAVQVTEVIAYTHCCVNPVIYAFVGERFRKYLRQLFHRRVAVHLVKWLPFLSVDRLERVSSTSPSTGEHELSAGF

[5] = biological target: T1, C-C chemokine receptor type 2; experiment: Displacement of [125]MCP1 from CCR2 in human PBMCs at 10 uM
Summary of the method: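 Human PBMCs were incubated with 0.3 nM [125I]MCP-1 at 23 °C. Percent inhibition of binding was measured at one fixed inhibitor concentration, n = 1.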
Target sequence in this assay (P41597 whole entry, looked up): as the sequence (P41597 whole entry) above

IC50 [1] [nM] | IC50 [2] [nM] | IC50 [3] [nM] | inhibition [4] [%] | Activity [5] [%] | Structure (SMILES)
19 | 57 | > 10000 | < 30 | – | Cc1ccc(CNC[C@H](NC(=O)CNC(=O)c2cc(C(F)(F)F)ccc2NCc2ccccc2)C(=O)NC(C)(C)C)c(C)c1
23 | 52 | > 10000 | < 30 | – | Cc1ccc(CNC[C@H](NC(=O)CNC(=O)c2cc(N)cc(C(F)(F)F)c2)C(=O)NC(C)(C)C)c(C)c1
1100 | – | – | < 30 | – | COc1ccc(CNC[C@H](NC(=O)CNC(=O)c2cccc(C(F)(F)F)c2)C(=O)NC(C)(C)C)cc1
190 | – | – | < 30 | – | Cc1ccc(CNC[C@H](NC(=O)CNC(=O)c2cccc(OC(F)(F)F)c2)C(=O)NC(C)(C)C)c(C)c1
99 | – | – | < 30 | – | Cc1ccc(CNC[C@H](NC(=O)CNC(=O)c2cccc(C(F)(F)F)c2)C(=O)NC2CCCC2)c(C)c1
260 | – | – | < 30 | – | Cc1ccc(CNC[C@H](NC(=O)CNC(=O)c2cccc(C(F)(F)F)c2)C(=O)N2CCCC2)c(C)c1
320 | – | – | < 30 | – | Cc1ccc(CNC[C@@H](CO)NC(=O)CNC(=O)c2cccc(C(F)(F)F)c2)c(C)c1
– | – | – | < 30 | 9 | Cc1ccc(CNC[C@H](NC(=O)[C@H](C)NC(=O)c2cccc(C(F)(F)F)c2)C(N)=O)c(C)c1
530 | – | – | < 30 | – | CCc1ccc(CNC[C@H](NC(=O)CNC(=O)c2cccc(C(F)(F)F)c2)C(=O)NC(C)(C)C)cc1
8700 | – | – | < 30 | – | CCNC(=O)C(C)(CNCc1ccc(C)cc1C)NC(=O)CNC(=O)c1cc(C(F)(F)F)ccc1N (racemic)
400 | – | – | < 30 | – | Cc1ccc(CNC[C@H](NC(=O)CNC(=O)c2cccc(C(F)F)c2)C(=O)NC(C)(C)C)c(C)c1
66 | 69 | > 10000 | < 30 | – | Cc1ccc(CNC[C@H](NC(=O)CNC(=O)c2cccc(C(F)(F)F)c2)C(N)=O)c(C)c1
1500 | – | – | < 30 | – | COC(=O)[C@H](CNCc1ccc(C)cc1C)NC(=O)CNC(=O)c1cccc(C(F)(F)F)c1
17 | – | – | < 30 | – | Cc1ccc(CN2CC[C@@H](NC(=O)CNC(=O)c3cccc(C(F)(F)F)c3)C2)c(C)c1
22000 | – | – | < 30 | – | CCNC(=O)[C@@H](CNC(=O)CNC(=O)c1cccc(C(F)(F)F)c1)NCc1ccc(C)cc1C
19 | 58 | > 10000 | < 30 | – | CCNc1cc(C(=O)NCC(=O)N[C@@H](CNCc2ccc(C)cc2C)C(=O)NC(C)(C)C)cc(C(F)(F)F)c1
430 | – | – | < 30 | – | CN(C)c1ccc(CNC[C@H](NC(=O)CNC(=O)c2cccc(C(F)(F)F)c2)C(=O)NC(C)(C)C)cc1
1200 | – | – | < 30 | – | Cc1ccc(CNC[C@H](NC(=O)CNC(=O)c2cccc(C(F)(F)F)c2)C(=O)Nc2ccccc2)c(C)c1
88 | – | – | < 30 | – | Cc1ccc(CNC[C@H](NC(=O)CNC(=O)c2cccc(C(F)(F)F)c2)C(=O)NC2CC2)c(C)c1
5600 | – | – | < 30 | – | CCCCc1ccc(CNC[C@H](NC(=O)CNC(=O)c2cccc(C(F)(F)F)c2)C(=O)NC(C)(C)C)cc1
13 | 84 | > 10000 | < 30 | – | CCNc1ccc(C(F)(F)F)cc1C(=O)NCC(=O)N[C@@H](CNCc1ccc(C)cc1C)C(=O)NC(C)(C)C
630 | – | – | < 30 | – | Cc1ccc(CNC[C@@H](NC(=O)CNC(=O)c2cccc(C(F)(F)F)c2)C(N)=O)c(C)c1
48 | 52 | > 10000 | < 30 | – | Cc1ccc(CNC[C@H](NC(=O)CNC(=O)c2cccc(C(F)(F)F)c2)C(=O)NC(C)(C)C)c(C)c1

Continued, compound first:

Structure (SMILES) | IC50 [1] [nM] | IC50 [2] [nM] | IC50 [3] [nM] | inhibition [4] [%] | Activity [5] [%]
CCNC(=O)[C@@H](NC(=O)CNC(=O)c1cccc(C(F)(F)F)c1)[C@H](C)NCc1ccc(C)cc1C | – | – | – | < 30 | 2
Cc1ccc(CNC[C@H](NC(=O)CNC(=O)c2cc(C(F)(F)F)ccc2NC(=O)NC(C)C)C(=O)NC(C)(C)C)c(C)c1 | 15 | 58 | 10000 | < 30 | –
Cc1ccc(CNC[C@H](NC(=O)CNC(=O)c2cccc(C(F)(F)F)c2)C(=O)NCC(F)(F)F)c(C)c1 | 55 | – | – | < 30 | –
COc1ccc(CNC[C@H](NC(=O)CNC(=O)c2cccc(C(F)(F)F)c2)C(=O)NC(C)(C)C)c(C)c1 | 47 | – | – | < 30 | –
Cc1ccc(CNC[C@@H](NC(=O)CNC(=O)c2cccc(C(F)(F)F)c2)C(C)C)c(C)c1 | – | – | – | < 30 | 20
Cc1ccc(CNC[C@H](C)NC(=O)CNC(=O)c2cccc(C(F)(F)F)c2)c(C)c1 | – | – | – | < 30 | 35
Cc1ccc(CNC[C@H](NC(=O)CNC(=O)c2cccc(C(F)(F)F)c2)C(=O)NC(C)(C)C)cc1N | 120 | – | – | < 30 | –
CNC(=O)[C@H](CNCc1ccc(C)cc1C)NC(=O)CNC(=O)c1cccc(C(F)(F)F)c1 | 230 | – | – | < 30 | –
Cc1cc(Br)ccc1CNC[C@H](NC(=O)CNC(=O)c1cccc(C(F)(F)F)c1)C(=O)NC(C)(C)C | 160 | – | – | < 30 | –
Cc1cc(N(C)C)ccc1CNC[C@H](NC(=O)CNC(=O)c1cccc(C(F)(F)F)c1)C(=O)NC(C)(C)C | 36 | – | – | < 30 | –
CCNC(=O)[C@H](CCNCc1ccc(C)cc1C)NC(=O)CNC(=O)c1cccc(C(F)(F)F)c1 | 410 | – | – | < 30 | –
Cc1ccc(CNCC[C@H](NC(=O)CNC(=O)c2cccc(C(F)(F)F)c2)C(N)=O)c(C)c1 | 3000 | – | – | < 30 | –
Cc1ccc(CNC[C@H](NC(=O)CNC(=O)c2cccc(C(F)(F)F)c2)C(=O)NC2(C)CC2)c(C)c1 | 100 | – | – | < 30 | –
Cc1ccc(CNC[C@H](NC(=O)CNC(=O)c2cccc(C(F)(F)F)c2)C(=O)NCc2ccccc2)c(C)c1 | 7000 | – | – | < 30 | –
Cc1ccc(CNC[C@H](NC(=O)CNC(=O)c2cccc(C(F)(F)F)c2)C(=O)NC2CCC2)c(C)c1 | 97 | – | – | < 30 | –
Cc1ccc(CNC[C@@H](NC(=O)CNC(=O)c2cccc(C(F)(F)F)c2)C(=O)NC(C)(C)C)c(C)c1 | 110 | – | – | < 30 | –
Cc1ccc(CNC[C@H](NC(=O)CNC(=O)c2cccc(C(F)(F)F)c2)C(=O)NC(C)(C)C)cc1[N+](=O)[O-] | 670 | – | – | < 30 | –
CCNC(=O)[C@H](CNCc1ccc(C)cc1C)NC(=O)CNC(=O)c1cccc(C(F)(F)F)c1 | 110 | – | – | < 30 | –
COC(=O)[C@@H](CNC(=O)CNC(=O)c1cccc(C(F)(F)F)c1)NCc1ccc(C)cc1C | 15000 | – | – | < 30 | –
Cc1ccc(CNC[C@H](NC(=O)CNC(=O)c2cccc(C(F)(F)F)c2)C(=O)N2CCOCC2)c(C)c1 | 490 | – | – | < 30 | –
Cc1ccc(CNC[C@H](NC(=O)CNC(=O)c2cc(C(F)(F)F)ccc2NCC(C)C)C(=O)NC(C)(C)C)c(C)c1 | 23 | – | – | < 30 | –
Cc1ccc(CNC[C@H](NC(=O)CNC(=O)c2cccc(C(F)(F)F)c2)C(=O)NC(C)C)c(C)c1 | 170 | – | – | < 30 | –
Cc1cc(C#N)ccc1CNC[C@H](NC(=O)CNC(=O)c1cccc(C(F)(F)F)c1)C(=O)NC(C)(C)C | 900 | – | – | < 30 | –
COc1cc(C)c(CNC[C@H](NC(=O)CNC(=O)c2cccc(C(F)(F)F)c2)C(=O)NC(C)(C)C)cc1C | 1300 | – | – | < 30 | –
CCNC(=O)[C@@H](CNCc1ccc(C)cc1C)NC(=O)CNC(=O)c1cccc(C(F)(F)F)c1 | 560 | – | – | < 30 | –
Cc1ccc(CNC[C@H](NC(=O)CNC(=O)c2cc(NCC(C)C)cc(C(F)(F)F)c2)C(=O)NC(C)(C)C)c(C)c1 | 130 | – | – | < 30 | –
Cc1ccc(CNC[C@H](CO)NC(=O)CNC(=O)c2cccc(C(F)(F)F)c2)c(C)c1 | 2200 | – | – | < 30 | –
CC(C)(C)NC(=O)[C@H](CNCc1ccc(Br)cc1)NC(=O)CNC(=O)c1cccc(C(F)(F)F)c1 | 1700 | – | – | < 30 | –
Cc1ccc(CNC[C@H](NC(=O)CNC(=O)c2cccc(C(F)(F)F)c2)C(=O)NC(C)(C)C)cc1 | 750 | – | – | < 30 | –
Cc1ccc(CNC[C@H](NC(=O)CNC(=O)c2cccc(C(F)(F)F)c2)C(=O)O)c(C)c1 | 5500 | – | – | < 30 | –
